Data: ChEMBL document CHEMBL1155449, “Peptide HIV-1 integrase inhibitors from HIV-1 gene products” (J Med Chem, 2010)
Calls of active or inactive are those of the source. The calls are words filed in the database; no cut-off is given here. Where a SMILES comes first, the peptide text is derived from it.

Key:
[1] = target: T1, Human immunodeficiency virus type 1 integrase (Human immunodeficiency virus 1, UniProt Q7ZJM1); assay: Inhibition of HIV1 integrase strand transfer activity after 1 hr by densitometric analysis
[2] = target: T1, Human immunodeficiency virus type 1 integrase; assay: Inhibition of HIV1 integrase 3'-end processing activity after 1 hr by densitometric analysis
[3] = tested on: Human immunodeficiency virus 1; assay: Antiviral activity against HIV1 HXB2 infected in human MT4 cells assessed as firefly luciferase activity at 20 uM after 6 to 7 days by chemiluminescence assay; assay type: functional, organism-based
How it was run: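 MT-4 Luc cells (constitutively high luciferase; HIV-1-induced cell death lowers signal), 1×10^3 cells per well, infected with HIV-1 HXB2 (ca. 0.2-10 ng p24) with varying peptide concentrations present. Lysed 6-7 d post-infection; luciferase read by chemiluminescence. Protection from HIV-1-induced death keeps signal high, and a fall in signal also serves as the cytotoxicity read-out.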

[4] = target: Human immunodeficiency virus type 1 reverse transcriptase (Human immunodeficiency virus 1, UniProt Q72547); assay: Inhibition of HIV1 reverse transcriptase-associated ribonuclease H activity by fluorescence assay
MT4 = assay: Cytotoxicity against human MT4 cells assessed as firefly luciferase activity at 1 to 100 uM after 6 to 7 days by chemiluminescence assay; assay type: cell-based; conditions: mt4, 100 µM
How it was run: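 1×10^3 MT-4 Luc cells constitutively expressing luciferase were exposed to varying peptide concentrations in the HIV-1 HXB2 (ca. 0.2-10 ng p24) infection format. Cells lysed after 6-7 d and luciferase measured by chemiluminescence. Cytotoxicity is read as loss of luciferase signal.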

[5] = tested on: Human immunodeficiency virus 1; assay: Antiviral activity against HIV1 HXB2 infected in CD4/CXCR4-expressing human NP2 cells assessed as generation of viral DNA at late stage of reverse transcription at 0.5 uM measured on day 2 post viral infection by quantitative RT-PCR analysis relative to control; assay type: functional
How it was run: (§1)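 NP2-CD4-CXCR4 cells infected with HIV-1 HXB2 with or without 0.5 μM peptide (DMSO control). Genomic DNA extracted day 2 post-infection. Viral DNA quantified by real-time PCR for strong-stop DNA, late reverse-transcription products, Alu-LTR (integrated) and 2-LTR (end-joined) products. Each is expressed as % of the DMSO-treated control.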

[6] = tested on: Human immunodeficiency virus 1; assay: Antiviral activity against HIV1 HXB2 infected in CD4/CXCR4-expressing human NP2 cells assessed as host cellular enzyme catalyzed end-joined viral genome production at 0.5 uM measured on day 2 post viral infection by quantitative RT-PCR analysis relative to control; assay type: functional; how it was run: as §1
[7] = tested on: Human immunodeficiency virus 1; assay: Antiviral activity against HIV1 HXB2 infected in CD4/CXCR4-expressing human NP2 cells assessed as total genome of infected virus at 0.5 uM measured on day 2 post viral infection by quantitative RT-PCR analysis relative to control; assay type: functional; how it was run: as §1
[8] = Selectivity index, ratio of cytotoxicity against human MT4 cells to antiviral activity against HIV1 JRCSF infected in CD4/CCR5-expressing human NP2 cells; assay type: toxicity, cell-based; conditions: read-out: Selectivity Index
[9] = tested on: Human immunodeficiency virus 1; assay: Antiviral activity against HIV1 HXB2 infected in human MT4 cells assessed as inhibition of viral p24 antigen production at 0.5 uM measured on day 4 post viral infection by ELISA; assay type: functional, organism-based
How it was run: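 1×10^5 MT-4 cells incubated 30 min at room temperature with HIV-1 HXB2 supernatant (ca. 0.2-50 ng p24), washed and cultured with 0.5 μM peptide or without. Supernatants collected at several time points for p24 ELISA, with cells passaged as needed.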

[10] = tested on: Human immunodeficiency virus 1; assay: Antiviral activity against HIV1 JRCSF infected in CD4/CCR5-expressing human NP2 cells assessed as inhibition of viral p24 antigen production measured on day 4 post viral infection by ELISA; assay type: functional, organism-based; conditions: JRCSF ISOLATE
How it was run: (§2)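 1×10^5 NP2-CD4-CCR5 cells incubated 30 min at room temperature with HIV-1 JR-CSF supernatant (ca. 0.2-50 ng p24), washed and cultured with varying peptide concentrations. Supernatant p24 measured by ELISA on day 4 post-infection.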

[11] = target: Human immunodeficiency virus type 1 integrase (Human immunodeficiency virus 1) (UniProt Q7ZJM1); assay: Inhibition of HIV1 HXB2 integrase-mediated integrate viral genome production in CD4/CXCR4-expressing human NP2 cells assessed as production of integrate viral genome at 0.5 uM measured on day 2 post viral infection by quantitative RT-PCR analysis; assay type: cell-based; design: scale not given: the % may be the effect or the level left; how it was run: as §1
[12] = tested on: Human immunodeficiency virus 1; assay: Antiviral activity against HIV1 JRCSF infected in CD4/CCR5-expressing human NP2 cells assessed as inhibition of viral p24 antigen production at 0.8 uM measured on day 4 post viral infection by ELISA; assay type: functional; conditions: Human immunodeficiency virus 1, JRCSF ISOLATE, NP2, 96 h; how it was run: as §2

T1 sequence (Q7ZJM1 whole entry): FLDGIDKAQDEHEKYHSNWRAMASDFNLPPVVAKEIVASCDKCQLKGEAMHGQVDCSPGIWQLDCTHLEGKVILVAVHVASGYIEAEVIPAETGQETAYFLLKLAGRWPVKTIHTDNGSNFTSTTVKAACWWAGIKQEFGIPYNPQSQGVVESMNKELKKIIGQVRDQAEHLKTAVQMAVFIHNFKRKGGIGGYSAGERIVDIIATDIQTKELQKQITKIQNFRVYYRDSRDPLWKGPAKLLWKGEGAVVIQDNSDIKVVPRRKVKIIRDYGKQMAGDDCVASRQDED
Sequence of Human immunodeficiency virus type 1 integrase (Human immunodeficiency virus 1) (Q7ZJM1 as listed by the source): as the sequence (Q7ZJM1 whole entry) above

Row | Structure (SMILES) | IC50 [1] [nM] | IC50 [2] [nM] | Activity [3] | IC50 [4] [nM] | Activity (MT4) | Activity [5] [%] | Activity [6] [%] | Activity [7] [%] | selectivity ratio [8] | inhibition [9] | inhibition [10] | Activity [11] [%] | inhibition at 0.8 µM [12] [%]
1 | CC[C@H](C)[C@H](NC(=O)[C@H](C)NC(=O)[C@H](CCC(=O)O)NC(C)=O)C(=O)N[C@H](C(=O)N[C@@H](CCCNC(=N)N)C(=O)N[C@H](C(=O)N[C@@H](CC(C)C)C(=O)N[C@@H](CCC(N)=O)C(=O)N[C@@H](CCC(N)=O)C(=O)N[C@@H](CC(C)C)C(=O)N[C@@H](CC(C)C)C(=O)N[C@@H](Cc1ccccc1)C(=O)N[C@H](C(=O)N[C@@H](Cc1cnc[nH]1)C(=O)N[C@@H](Cc1ccccc1)C(=O)N[C@@H](CCCNC(=N)N)C(=O)N[C@H](C(=O)NCC(=O)N[C@@H](CCCNC(=N)N)C(=O)N[C@@H](CCCNC(=N)N)C(=O)N[C@@H](CCCNC(=N)N)C(=O)N[C@@H](CCCNC(=N)N)C(=O)N[C@@H](CCCNC(=N)N)C(=O)N[C@@H](CCCNC(=N)N)C(=O)N[C@@H](CCCNC(=N)N)C(=O)N[C@@H](CCCNC(=N)N)C(N)=O)[C@@H](C)CC)[C@@H](C)CC)[C@@H](C)CC)[C@@H](C)CC | 5 | 6 | Active | > 500 | Non-toxic | – | – | – | – | – | – | – | –
2 | CC(=O)N[C@@H](CC(C)C)C(=O)N[C@@H](CCC(N)=O)C(=O)N[C@@H](CCC(N)=O)C(=O)N[C@@H](CC(C)C)C(=O)N[C@@H](CC(C)C)C(=O)N[C@@H](Cc1ccccc1)C(=O)N[C@@H](CCCNC(=N)N)C(=O)N[C@@H](CCCNC(=N)N)C(=O)N[C@@H](CCCNC(=N)N)C(=O)N[C@@H](CCCNC(=N)N)C(=O)N[C@@H](CCCNC(=N)N)C(=O)N[C@@H](CCCNC(=N)N)C(=O)N[C@@H](CCCNC(=N)N)C(=O)N[C@@H](CCCNC(=N)N)C(N)=O (Ac-LQQLLFRRRRRRRR-NH2) | – | – | – | – | Non-toxic | – | – | – | – | – | – | – | –
3 | CC[C@H](C)[C@H](NC(C)=O)C(=O)N[C@@H](Cc1cnc[nH]1)C(=O)N[C@@H](Cc1ccccc1)C(=O)N[C@@H](CCCNC(=N)N)C(=O)N[C@H](C(=O)NCC(=O)N[C@@H](CCCNC(=N)N)C(=O)N[C@@H](CCCNC(=N)N)C(=O)N[C@@H](CCCNC(=N)N)C(=O)N[C@@H](CCCNC(=N)N)C(=O)N[C@@H](CCCNC(=N)N)C(=O)N[C@@H](CCCNC(=N)N)C(=O)N[C@@H](CCCNC(=N)N)C(=O)N[C@@H](CCCNC(=N)N)C(N)=O)[C@@H](C)CC (Ac-IHFRIGRRRRRRRR-NH2) | – | – | inactive | – | Non-toxic | – | – | – | – | – | – | – | –
4 | CC[C@H](C)[C@H](NC(=O)[C@H](CCCNC(=N)N)NC(=O)[C@H](Cc1ccccc1)NC(=O)[C@H](Cc1cnc[nH]1)NC(=O)[C@@H](NC(=O)[C@H](Cc1ccccc1)NC(=O)[C@H](CC(C)C)NC(=O)[C@H](CC(C)C)NC(=O)[C@H](CCC(N)=O)NC(=O)[C@H](CCC(N)=O)NC(=O)[C@H](CC(C)C)NC(C)=O)[C@@H](C)CC)C(=O)NCC(=O)N[C@@H](CCCNC(=N)N)C(=O)N[C@@H](CCCNC(=N)N)C(=O)N[C@@H](CCCNC(=N)N)C(=O)N[C@@H](CCCNC(=N)N)C(=O)N[C@@H](CCCNC(=N)N)C(=O)N[C@@H](CCCNC(=N)N)C(=O)N[C@@H](CCCNC(=N)N)C(=O)N[C@@H](CCCNC(=N)N)C(N)=O | 4 | 8 | – | > 500 | Non-toxic | 84.4 | 779.8 | 139.7 | 10 | Active | Dose-dependent effect | 15.8 | 50
